pEC50: −log10 of the molar value. Active and inactive are the calls of the source. No cut-off for these calls is given here.
Tests used:
[1] = Cytotoxicity against African green monkey Vero cells assessed as reduction in cell viability by MTT assay; format: cell-based; settings: chlorocebus sabaeus
Procedure, shortened: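 Vero cell viability tested over 100–2000 µM. CC50 is the concentration reducing viability by 50% versus untreated controls. Mean ± SD of 3 independent experiments.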

Zika virus [2] = experiment: Antiviral activity against Zika virus infected in African green monkey Vero cells assessed as reduction in viral replication treated with compound at 1 hr post-viral infection; format: functional, organism-based
Procedure, shortened: (§1)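 Vero cells infected at MOI 0.1 and given 1 h for viral adsorption, then treated with increasing compound concentrations. EC50 is the concentration reducing viral replication by 50% versus infected controls. Mean ± SD of three independent experiments.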

[3] = Selectivity index, ratio of CC50 for African monkey Vero cells to EC50 for Zika virus infected in African green monkey Vero cells; format: toxicity; settings: read-out: Ratio CC50/EC50
Procedure, shortened: (§2)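 SI = CC50 in Vero cells divided by EC50 against the matching virus in Vero cells. Both values come from three independent experiments.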

Chikungunya virus [4] = experiment: Antiviral activity against Chikungunya virus infected in African green monkey Vero cells assessed as reduction in viral replication treated with compound at 1 hr post-viral infection; format: functional, organism-based; procedure, shortened: as §1
[5] = Selectivity index, ratio of CC50 for African monkey Vero cells to EC50 for Chikungunya virus infected in African green monkey Vero cells; format: toxicity; settings: read-out: Ratio CC50/EC50; procedure, shortened: as §2
Chikungunya virus [6] = experiment: Antiviral activity against Chikungunya virus infected in African green monkey Vero cells assessed as reduction in viral RNA production; format: functional, organism-based
Chikungunya virus [7] = experiment: Antiviral activity against Chikungunya virus infected in African green monkey Vero cells assessed as reduction in viral replication at 10 uM treated with compound at 16 hrs post infection by plaque formation assay; format: functional, organism-based
Chikungunya virus [8] = experiment: Antiviral activity against Chikungunya virus infected in African green monkey Vero cells assessed as reduction in viral replication at 10 uM treated with compound up to 12 hrs post infection by plaque formation assay; format: functional, organism-based
[9] = Ratio of RibavarinCC50 to compound CC50 for African green monkey Vero cells assessed as reduction in cell viability by MTT assay; format: cell-based; settings: chlorocebus sabaeus
Zika virus [10] = experiment: Antiviral activity against Zika virus infected in African green monkey Vero cells assessed as reduction in viral replication at 10 uM treated with compound at 6 hrs post infection by plaque formation assay; format: functional, organism-based
Zika virus [11] = experiment: Antiviral activity against Zika virus infected in African green monkey Vero cells assessed as reduction in viral RNA production; format: functional, organism-based
Zika virus [12] = experiment: Antiviral activity against Zika virus infected in African green monkey Vero cells assessed as reduction in viral replication at 10 uM treated with compound up to 6 hrs post infection by plaque formation assay; format: functional, organism-based
Zika virus [13] = experiment: Antiviral activity against Zika virus infected in African green monkey Vero cells assessed as reduction in viral replication at 10 uM treated with compound at 12 hrs post infection by plaque formation assay; format: functional, organism-based

**Q.** With `O=C(N/N=C/c1ccccc1O)c1c[nH]c2ccc(F)cc2c1=O` as the molecule, how does the CC50 [1] read?
**A.** The CC50 was 669 µM.

**Q.** And the pEC50 (Zika virus [2])?
**A.** The pEC50 was 6.12.

**Q.** What about the selectivity ratio [3] of the same molecule?
**A.** The selectivity ratio was 893.

**Q.** What about the pEC50 (Chikungunya virus [4]) of the same molecule?
**A.** Its pEC50 is 5.97.

**Q.** What about the selectivity ratio [5] of the same molecule?
**A.** Its selectivity ratio is 632.

**Q.** What about the Activity (Chikungunya virus [6]) of the same molecule?
**A.** Its Activity is “Dose-dependent effect”.

**Q.** And the Activity (Chikungunya virus [7])?
**A.** Its Activity is “inactive”.

**Q.** And the Activity (Chikungunya virus [8])?
**A.** Its Activity is “Active”.

**Q.** And the selectivity ratio [9]?
**A.** Its selectivity ratio is no less than 2.

**Q.** Which results are given for `O=C(N/N=C/c1ccccc1O)c1c[nH]c2ccccc2c1=O`?
**A.** CC50 [1]: 502 µM; pEC50 (Zika virus [2]): 6.12; selectivity ratio [3]: 661; pEC50 (Chikungunya virus [4]): 5.55; selectivity ratio [5]: 176; selectivity ratio [9]: ≥ 2

**Q.** Which results are given for `NC(=O)c1ncn([C@@H]2O[C@H](CO)[C@@H](O)[C@H]2O)n1` [RIBAVIRIN]?
**A.** CC50 [1]: 297 µM; pEC50 (Zika virus [2]): 5.40; selectivity ratio [3]: 75.2; pEC50 (Chikungunya virus [4]): 5.62; selectivity ratio [5]: 122; Activity (Chikungunya virus [8]): inactive; Activity (Zika virus [10]): inactive

**Q.** Which CC50 [1] does the source give for `O=C(N/N=C/c1ccccc1O)c1c[nH]c2ccc(Br)cc2c1=O` here?
**A.** Its CC50 is 443 µM.

**Q.** And the pEC50 (Zika virus [2])?
**A.** The pEC50 was 6.09.

**Q.** And the selectivity ratio [3]?
**A.** Its selectivity ratio is 548.

**Q.** And the pEC50 (Chikungunya virus [4])?
**A.** Its pEC50 is 5.57.

**Q.** What about the selectivity ratio [5] of the same molecule?
**A.** The selectivity ratio was 164.

**Q.** And the selectivity ratio [9]?
**A.** The selectivity ratio was no less than 2.

**Q.** Which CC50 [1] does the source give for `O=C(N/N=C/c1ccccc1O)c1c[nH]c2ccc(Cl)cc2c1=O` here?
**A.** Its CC50 is 1110 µM.

**Q.** And the pEC50 (Zika virus [2])?
**A.** Its pEC50 is 6.10.

**Q.** And the selectivity ratio [3]?
**A.** The selectivity ratio was 1410.

**Q.** And the pEC50 (Chikungunya virus [4])?
**A.** Its pEC50 is 5.56.

**Q.** What about the selectivity ratio [5] of the same molecule?
**A.** The selectivity ratio was 402.

**Q.** What about the Activity (Zika virus [11]) of the same molecule?
**A.** The Activity was “Dose-dependent effect”.

**Q.** What about the Activity (Zika virus [12]) of the same molecule?
**A.** Its Activity is “Active”.

**Q.** And the Activity (Zika virus [13])?
**A.** The Activity was “Active”.

**Q.** And the selectivity ratio [9]?
**A.** Its selectivity ratio is no less than 2.

From ChEMBL document CHEMBL4602650, “Quinolone-N-acylhydrazone hybrids as potent Zika and Chikungunya virus inhibitors” (Bioorg Med Chem Lett, 2020)
